M1 antag = blocks the rat M1 muscarinic receptor response to acetylcholine; B-score at 10 µM; AID 628; P08482; CHO-M1 cells, Fluo-4 calcium, ACh EC80 antagonist mode; hits give low values; actives 3.4% (n = 64,000);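 active means calcium fluorescence response, raw or row-and-column corrected B-score, differing from the plate sample mean either way at a set confidence level, mostly lower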
D1 mod = allosteric modulators of human D1 dopamine receptor. P21728. HEK293 D1, CRE-luciferase, dopamine EC30 potentiation; actives deviate in either direction. B-score at 10 µM. actives 5.9% (n = 58,000). AID 641;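 active means luminescence count or its row- and column-corrected plate score outside the 99.7% band of the plate's sample wells, on either side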
S1P1 ag-PAM = S1P1 (human) agonism or agonism potentiation; P21453; S1P1 CRE-bla cells, forskolin, beta-lactamase FRET, potentiator mode; S1P1 agonist co-added at EC20, 2 nM; 100% = saturating reference agonist, 0% = basal; activation, % at 9.5 µM; actives 0.57% (n = 56,000);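 active means activation above a cutoff set at the mean activation of all tested compounds plus 3 SD, cut at about 54% in these data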;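 further: forskolin at 4 µM as EC80 and the EC20 agonist is SEW2871; 100% = SEW2871 at its EC100 plus forskolin at EC80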
Target sequence (P21453 whole entry, looked up): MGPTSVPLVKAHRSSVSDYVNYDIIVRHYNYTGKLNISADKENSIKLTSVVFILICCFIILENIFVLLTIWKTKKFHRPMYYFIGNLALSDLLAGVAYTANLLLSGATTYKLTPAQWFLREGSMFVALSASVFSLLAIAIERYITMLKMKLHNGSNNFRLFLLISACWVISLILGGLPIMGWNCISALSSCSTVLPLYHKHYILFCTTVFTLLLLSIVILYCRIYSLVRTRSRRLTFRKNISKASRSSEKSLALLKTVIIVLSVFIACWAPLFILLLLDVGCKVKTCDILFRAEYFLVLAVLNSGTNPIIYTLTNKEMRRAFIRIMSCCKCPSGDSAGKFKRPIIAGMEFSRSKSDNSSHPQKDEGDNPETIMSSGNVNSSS
S1P3 agonist = S1P3 (human) receptor agonism | S1P3 NFAT-BLA reporter cells, FRET ratio; relative to 1 µM S1P, basal subtracted | activation, % at 4.5 µM | Q99500 | actives 0.1% (n = 60,000);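 active means activation above the screen-wide mean plus 3 SD, cut at about 4.5% in these data, passing the limit was not always enough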
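Assay system: stable CHO line with human S1P3, Gα16, NFAT-BLA reporter; Detection: FRET β-lactamase substrate fluorescence, excitation 405 nm, 460/535 nm emission ratio, background-subtracted; Read-out: percent activation versus median 1 µM S1P response, basal-subtracted, per plate; Incubation: cells plated overnight, compound 4 h 37 °C, substrate 2 h RT.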
M1 ag = agonists of M1 muscarinic receptor; CHO-M1 cells, Fluo-4 calcium fluorescence, agonist mode; hits give high values; B-score at 10 µM; actives 3% (n = 64,000);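 active means fluorescence rise, raw or as B-score row- and column-corrected plate score, outside the 99.7% band of its plate's samples, either direction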
M1 antag conf = confirmation of rat M1 muscarinic receptor antagonists; shares compounds with M1 antag; calcium response (max-min fluorescence) at 10 µM; CHO-M1 cells, Fluo-4 calcium, ACh EC80 antagonism; hits give low values; actives 43% (n = 1,700);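 active means calcium response below the same-plate mean of wells given acetylcholine alone at its 80%-effect dose, minus 3 SD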;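 further: raw fluorescence intensity difference in arbitrary instrument units and not normalized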
mGluR4 antag = acts on human mGluR4 in M1 antagonist selectivity test. shares compounds with M1 antag. CHO-mGluR4 calcium flux, Fluo-4 fluorescence, glutamate EC80; hits give low values. fluorescence response (max-min) at 10 µM. actives 0.9% (n = 1,700);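 active means fluorescence response below the plate's average for near-maximal glutamate wells, less 3 SD of those wells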;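 further: raw unnormalized fluorescence span taken in the window right after glutamate addition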
Starred values were filed as active, the others as inactive; x = not tested or not shown. Shown are actives, neighbours in structure and some others; about 11% of the full set was active somewhere.

SMILES	M1 antag	D1 mod	S1P1 ag-PAM	S1P3 agonist	M1 ag	M1 antag conf	mGluR4 antag
CC(C)C[C@H](NC(=O)Nc1ccc(S(N)(=O)=O)cc1)C(=O)O	x	-0.286	-8.2	-0.1	x	x	x
Cc1cc(C(=O)OCC(=O)N(C)C2CCS(=O)(=O)C2)c(C)n1-c1ccccc1 (centres undefined)	-2.7*	-0.625	0.8	-0.4	0.118	544	227
CCN1CCN(CCCOc2ccc(-c3ccccc3)cc2)CC1	-3.5*	-0.267	-2.4	0.4	-0.725	197*	256
O=C(CSc1nnc(CNC(=O)c2ccccc2F)o1)c1ccccc1	-3.24*	-0.781	x	x	-1.96	611	245
O=C1NC(Nc2nccs2)(C(F)(F)F)C(=O)N1CCc1ccccc1 (centres undefined)	-0.248	0.113	8.5	-1.0	0.0751	x	x
COc1ccc(-c2cc(C(=O)NCC(C)C)no2)cc1	-0.566	x	x	x	0.468	x	x
Cc1c(C(=O)NC(C)C)oc2c1-c1[nH]ncc1CC2	-0.764	-0.333	-20.8	-0.4	0.468	x	x
COc1ccccc1C(=O)NCCc1nc2ccccc2[nH]1	0.323	-0.787	-18.8	-0.2	-0.223	x	x
COc1ccc(CCn2c(=N)c(C(=O)NCc3ccco3)cc3c(=O)n4ccccc4nc32)cc1	-2.71*	-3.72*	-16.9	-3.6	0.705	540	229
Oc1c(C(c2ccco2)N2CCN(C(c3ccccc3)c3ccccc3)CC2)sc2ncnn12 (centres undefined)	-3.44*	-0.0123	57.0	-2.2	-0.408	512*	267
C=CCc1c(C)nc(SCC(=C)C)[nH]c1=O	0.0168	1.8	x	x	1.18	x	x
O=C(CCNC(=O)Cn1ccc2ccccc2c1=O)NCCN1CCN(c2ccccc2F)CC1	0.0292	-2.18	19.6	-0.7	0.0276	x	x
N#Cc1nc(COc2ccc(-c3ccccc3)cc2)oc1NCCCN1CCOCC1	-2.98*	-1.25	-8.5	-0.9	-1.21	545	237
Cc1ccc(C(C(=O)NC2CCCCC2)N2CCCC2)cc1 (centres undefined)	-3.82*	-0.75	x	x	-1.03	461*	253
CC(C)(C)OC(=O)N1CCOCCOCCN(C(=O)OC(C)(C)C)CCOCC1	-0.0239	-0.0177	3.2	-0.6	-0.168	x	x
O=C1CN(C(=O)CN2CCCC2)C(c2ccccc2)c2cc(Br)ccc2N1 (centres undefined)	-2.8*	-0.683	1.8	-0.2	-0.252	473	305
Cc1cc(C)n(CC2CC(=O)N(c3ccc(Cl)c(Cl)c3)C2=O)n1 (centres undefined)	-2.59*	0.505	-12.5	-1.0	-0.497	717	222
CC(C)CCNC(=O)Cn1cc2c(n1)CCCCC2	0.355	-0.0327	-29.6	-1.6	0.0389	x	x
CCn1c(=N)n(CC(=O)C23CC4CC(CC(C4)C2)C3)c2ccccc21	-12.1*	-0.979	-27.8	-0.3	-1.77	198*	259
Cc1ccc2occ(CN3CCN(c4ccccc4)CC3)c(=O)c2c1	-3.44*	-0.157	-6.4	0.4	1.08	508*	223
Cc1ccc(-c2nnn(CC(=O)N3CCN(c4ccccc4)CC3)n2)o1	-4.16*	0.357	3.5	-1.0	-0.2	641	237
CN1CCN(c2ccccc2NC(=O)Cc2cn(C)c3ccccc23)CC1	-0.744*	x	3.3	-1.0	0.206	522*	230
CC(C(=O)Nc1ccccc1-c1ccccc1)N1CCN(C(=O)c2ccco2)CC1 (centres undefined)	0.0849	0.476	8.8	0.2	-0.335	x	x
CCN1CCN(c2nc3ccccc3nc2C(C#N)C(=O)OCc2ccccc2)CC1 (centres undefined)	-0.933	-3.87	13.2	0.6	-2.67	x	x
CCOc1cccc(-c2nnc(SCC(=O)Nc3cc(C)ccc3OC)n2N)c1	-0.551	0.566	x	x	-0.735	x	x
SMILES	M1 antag	D1 mod	S1P1 ag-PAM	S1P3 agonist	M1 ag	M1 antag conf	mGluR4 antag
CC1(C)CN=C(NC2CCCCC2)S1	-4.76*	0.172	-27.5	-0.4	0.414	459*	236
CCOC(=O)C1CCN(C2CC(=O)N(c3ccc(OCC)cc3)C2=O)CC1 (centres undefined)	-0.552	-0.136	-3.8	-0.2	-0.506	x	x
Clc1cc(Br)ccc1OCCOCCN1CCOCC1	-0.727*	x	-4.9	-2.7	0.0344	448	226
Brc1cccc(-c2nnc3n2CCCCC3)c1	-0.208	-1.18	-6.8	-2.3	-0.281	x	x
CC1(C)CC(NC(=O)c2coc(=O)c(Br)c2)CC(C)(C)N1	0.77	-0.153	-20.1	0.1	0.684	x	x
N#Cc1nc(-c2ccco2)oc1NCc1cccnc1	0.302	2.31	-41.1	0.2	-0.357	x	x
COc1ccccc1CNS(=O)(=O)c1cccc(S(=O)(=O)N2CCOCC2)c1	-4.68*	0.16	8.0	-0.4	1.31	605	209
COc1ccc(C2NC(=O)NC(O)(C(F)(F)F)C2C(=O)c2ccc(C)cc2)cc1 (centres undefined)	-6.3*	-0.143	x	-0.9	-0.106	92.6*	241
N=c1c(S(=O)(=O)c2ccccc2)cc2c(=O)n3ccccc3nc2n1CCN1CCOCC1	0.523	-0.0759	x	x	-0.126	x	x
COc1ccc(C(c2nnnn2Cc2ccc(F)cc2)N2CCN(c3ccc(OC)cc3)CC2)cc1 (centres undefined)	-3.83*	-0.901	-25.7	-0.6	0.798	661	168
N#CCSc1nc2sc3c(c2c(=O)n1C1CCCCC1)CCCC3	0.19	x	-8.3	1.2	0.111	x	x
COc1cccc(-c2nc(CS(=O)(=O)CC(=O)NCCCN3CCc4ccccc4C3)c(C)o2)c1	-1.83*	-0.125	17.4	-1.3	-1.99	419	202
O=C(CSc1nnc(-c2ccco2)n1Cc1ccccc1)c1ccc(F)cc1	0.625	-0.859	23.4	0.3	0.574	x	x
COc1cc(C(=S)N2CCCC2)cc(Cl)c1O	-2.02*	x	-0.3	-0.9	-0.0105	685	246
O=C(NCc1ccc2c(c1)OCO2)C1CC(=O)N(C2CCCC2)C1 (centres undefined)	-2.91*	-0.758	-2.4	-0.7	-0.562	515	222
O=C(COc1ccccc1)Nc1ccc(-c2nnc(-c3ccco3)o2)cc1	-0.209	-0.232	-11.1	-3.7	0.187	x	x
CCOC(=O)CSc1nc(C)c2cc(OC)ccc2n1	0.476	-0.0475	-1.0	-0.3	1.8	x	x
CN1CCN(S(=O)(=O)c2ccc(NC(=O)c3cccs3)cc2)CC1	0.28	0.0304	11.0	-1.6	0.0692	x	x
O=C1CC(N2CCN(c3ccc(F)cc3)CC2)C(=O)N1Cc1ccc(N2CCCC2=O)cc1 (centres undefined)	-0.27	0.361	8.3	-1.0	-2.19	x	x
CC(C)(C)c1cnnn1-c1ccc(NC(=O)c2ccc(Br)o2)cc1	-2.27*	x	x	x	-0.0143	560*	236
CCCCOc1ccccc1NC(=O)CC1SC(=NCC)N(CC)C1=O (centres undefined)	-2.83*	x	5.1	-1.2	1.5	575	232

Bioassay records as filed in PubChem BioAssay.
